Columns and labels:
[1] = Stability in phosphate buffer assessed as half life at pH 7.7 by HPLC; assay type: physicochemical
Procedure, shortened: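 Incubation at 37 °C in 0.066 M pH 7.7 isotonic phosphate buffer. Samples injected directly onto HPLC (acetonitrile:water 20:80 to 50:50, detection 290 nm). Half-life calculated from decline in substrate concentration; mean of at least 2 determinations ± SD.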

[2] = Stability in 80% human plasma assessed as half life by HPLC; assay type: ADME, cell-free
Procedure, shortened: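 Plasma pooled from seven healthy donors, stored at −18 °C. Incubation at 37 °C in 80% plasma diluted with 0.066 M pH 7.4 isotonic phosphate buffer. Aliquots taken over time, diluted with acetonitrile, centrifuged, supernatant analysed by HPLC at 290 nm. t1/2 fitted from substrate loss; mean of at least 3 determinations ± SD.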

[3] = Octanol-phosphate buffer partition coefficient at pH 7.4 by HPLC; assay type: physicochemical
Procedure, shortened: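 Octanol and pH 7.4 phosphate buffer, each pre-saturated with the other, at 25 °C. Compound dissolved in octanol, then shaken with buffer for 30 min to equilibrium. Each phase analysed separately by HPLC (acetonitrile:water 20:80 to 50:50, 290 nm). P taken as ratio of octanol to buffer peak areas. Mean of at least 3 determinations ± SD.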

Row | SMILES | half-life [1] [h] | half-life [2] [h] | logD [3]
1 | C[C@H](NC(=O)c1ccccc1)C(=O)N(C)/N=N/c1ccc(C#N)cc1 | 9.2 | 1.6 | 3.04
2 | CC(=O)N[C@@H](Cc1ccccc1)C(=O)N(C)/N=N/c1ccc(C#N)cc1 | 13.9 | 2.4 | 2.76
3 | CC(=O)NCC(=O)N(C)/N=N/c1ccc(C#N)cc1 | 7.6 | 1.2 | 1.1
4 | CC(=O)N[C@@H](C)C(=O)N(C)/N=N/c1ccc(C(C)=O)cc1 | 13.9 | 2.3 | 1.51
5 | CC(=O)N[C@@H](C)C(=O)N(C)/N=N/c1ccc(C#N)cc1 | 9.8 | 1 | 1.41
6 | CC(=O)N[C@@H](C)C(=O)N(C)/N=N/c1ccc(C)cc1 | 46.5 | 15.1 | 2.45
7 | CCC(=O)N[C@@H](C)C(=O)N(C)/N=N/c1ccc(C#N)cc1 | 10.1 | 1.3 | 1.87
8 | CC(=O)N[C@@H](C)C(=O)N(C)/N=N/c1ccc(Br)cc1 | 25.5 | 5.7 | 2.8
9 | CCOC(=O)c1ccc(/N=N/N(C)C(=O)[C@H](C)NC(C)=O)cc1 | 15.7 | 4.6 | 2.52
10 | CC(=O)N[C@H](C(=O)N(C)/N=N/c1ccc(C#N)cc1)C(C)C | 84.3 | 5.7 | 2.18
11 | CCCC(=O)N[C@@H](C)C(=O)N(C)/N=N/c1ccc(C#N)cc1 | 9.1 | 1.1 | 2.28
12 | CC(=O)N[C@@H](C)C(=O)N(C)/N=N/c1ccc(C(N)=O)cc1 | 18.4 | 7.6 | 0.69

Source: ChEMBL document CHEMBL1137695, “Towards an efficient prodrug of the alkylating metabolite monomethyltriazene: synthesis and stability of N-acylamino acid derivatives of triazenes” (Eur J Med Chem, 2009)
